This is a sample that favours compounds with a hit; in the whole collection about 7.1% have one here.
HUVEC prolif 384 – inhibitors of HUVEC proliferation, primary screen, cell-based, 384-well; 86,000 tested, 1.1% active; AID 648, 2007; viability, % at 10 µM (by protocol); CellTiter-Glo luminescence, 72 h; active compounds read low;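 active means viability at or below 30%; inactive means viability above 30%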;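 further: 100% = median luminescence of DMSO-only cell control wells on each plate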
PTEN del growth – growth suppression of PTEN-null HCT116, primary screen, cell-based, CellTiter-Glo; HCT116 PTEN-null viability, 60 h; active compounds read low; viability, % at 10 µM; 140,000 tested, 1.2% active;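 active means viability at or below a set limit, 4 SD under the median of all tested compounds, cut at about 3.7% in these data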;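 further: PTEN knockout HCT116 line with beta catenin targeted HCT116 as companion control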
Fibroblast inh – antiproliferative effect on LL 47 fibroblasts – human, LL 47 cells, CellTiter-Glo luminescence, primary screen; 85,000 tested, 1.1% active; viability, % at 10 µM; LL 47 human lung fibroblast viability, ATP luminescence; active compounds read low; AID 719, 2007;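 active means viability at or below 50% in the single dose screen; inactive means viability above 50%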;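 further: compound exposure lasted 72 h before the ATP readout; 100% = median luminescence of untreated cell-only wells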
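Test system: LL 47 human lung fibroblasts / Quantity: 1,150 cells in each well / Medium: IMEM growth medium with 15% fetal bovine serum / Incubation: 72 h compound exposure at 37 °C after overnight plating / Detection: CellTiter-Glo luminescence measuring cellular ATP / Read-out: % viability versus median cells-only luminescence / Benchmarks: cell-only wells, no compound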
bCat KO growth – primary screen for growth suppressors in beta-catenin knockout HCT116 cells (colon tumor, human); HCT116 beta-catenin knockout viability, CellTiter-Glo, 60 h; active compounds read low; viability, % at 10 µM; 140,000 tested, 1.5% active; AID 818, 2007;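 active means viability at or under a set limit, the compound median less 4 SD, cut at about 6% in these data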;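 further: 0% = Hyamine 1622 control at 20 µM and 100% = untreated cell control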
H69AR inhibit – proliferation blockers of H69AR lung cancer cells, primary screen, cell-based, human, 86K library; H69AR lung tumor viability, ATP luminescence, 72 h; active compounds read low; 85,000 tested, 6% active; viability, % at 10 µM;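 active means viability at or below 40%; inactive means viability above 40%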;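 further: multidrug resistant small cell line overexpressing MRP-1 efflux transporter; 100% = mean luminescence of untreated control wells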
Cav32 inh – Cav3.2 calcium influx blockers – cell-based, Fluo-4 calcium fluorescence, FDSS, MLSMR library, primary screen; Voltage-dependent T-type calcium channel subunit alpha-1H (Homo sapiens), O95180; Cav3.2-expressing cells; active compounds read low; 100,000 tested, 4% active; B-score at 10 µM;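 active means single-dose well whose peak fluorescence ratio is a statistical outlier from its plate by either plate-standardised score or position-corrected B-score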
* = called active by the depositor; . = no result shown.

SMILES	HUVEC prolif 384	PTEN del growth	Fibroblast inh	bCat KO growth	H69AR inhibit	Cav32 inh
CCC(=O)Nc1ccc(C(=O)N/N=C/c2ccc([N+](=O)[O-])cc2)cc1	.	72	.	83	.	.
Cn1ncc(N=Cc2ccccc2)c1C(=O)Nc1cccc(Cl)c1	61	62	78	59	38*	0.017
O/N=C(\c1ccc(Cl)cc1)c1cc2ccccc2o1	43	43	86	38	1.9*	.
CCc1ccc2[nH]c(=O)c(CN(Cc3ccc4c(c3)OCO4)Cc3nnnn3C3CCCC3)cc2c1	62	27	89	40	4.8*	-2.9
O=C(N/N=C/c1ccccc1OCc1ccccc1)c1cccs1	.	103	.	115	.	.
Oc1ccc2ccccc2c1/C=N/Nc1nnc(-c2ncc[nH]2)c2ccccc12	.	2.1*	.	4.9*	.	-2.1
CCN(CC)c1nc2ccccc2nc1C(C#N)C(=O)NCCc1ccccc1 (stereo not drawn)	94	77	101	81	93	-3.7
C/C(=N/NC(=O)Cc1cccs1)c1ccco1	.	92	.	97	.	.
N#Cc1c(NC(=O)CSc2ccccn2)oc(-c2ccccc2)c1-c1ccccc1	97	103	105	90	82	-6.4*
O=C(CSc1nnc(-c2ccco2)n1Cc1ccccc1)c1ccc(F)cc1	91	76	88	99	73	-1.4
COC(=O)N1[C@H](C)C=C[C@]1(Cc1ccccc1)C(=O)NCCCNc1ncc(C(F)(F)F)cc1Cl	.	.	.	.	.	-2.2
CCN(CCNC(=O)C1CCCN(Cc2nc(-c3ccc(OC)cc3)oc2C)C1)c1ccccc1 (stereo not drawn)	4.7*	13	.	13	32*	-4.9*
Cc1ccc(S(=O)(=O)CCC(=O)OCc2ccc(Cl)cc2)cc1	.	103	.	95	.	.
O=C(CS(=O)(=O)c1ccccc1)Nc1nc(-c2ccccc2)cs1	89	91	98	98	72	-4.9*
COC(=O)C1=C(C(=O)OC)C2C(C)=CC(C)=CN2C(C(=O)OC)=C1C(=O)OC (stereo not drawn)	.	96	.	91	.	.
C=CCn1c(=O)/c(=C/c2ccc(F)cc2)s/c1=C(\C#N)c1nnc2n1CCCCC2	70	52	81	57	39*	-0.38
Cc1ccc(C(=O)N2CCN(c3ncnc4c3cnn4-c3ccccc3)CC2)cc1	84	.	99	.	21*	0.79
COc1ccc(C(c2nnnn2C(C)(C)C)N2CCN(c3nc4ccccc4s3)CC2)cc1OC (stereo not drawn)	105	66	94	79	82	-4*
COc1ccc(CNC(=O)c2csc(Cc3ccccc3)n2)cc1	.	96	.	114	.	.
c1ccc(-n2ncc3c(NCC4CCCO4)ncnc32)cc1 (stereo not drawn)	84	82	96	64	41	-0.18
Cc1cc(C(F)(F)F)nn1CCCNC(=O)c1cnccn1	91	95	102	103	94	-1.3
COc1ccc2c(c1)C(=O)/C(=C/C=C/c1ccccc1)CC2	99	69	97	71	52	-4.7*
CCN(CC)c1nc2ccccc2nc1C(C#N)C(=O)NCCCOC (stereo not drawn)	99	79	112	66	72	-2.5
O=C(CSCc1ccc(Cl)cc1)Nc1ccc2c(c1)OCO2	95	93	99	92	99	-5.6*
CC(C)N1CCC2(CC1)N=C(c1ccc3c(c1)OCO3)CC(c1cc(Cl)ccc1O)N2 (stereo not drawn)	30*	2.9*	5.9*	2.5*	1.5*	-2.4
SMILES	HUVEC prolif 384	PTEN del growth	Fibroblast inh	bCat KO growth	H69AR inhibit	Cav32 inh
COc1cc(/C=C2/N=C(c3ccccc3)OC2=O)c(F)cc1OCc1ccccc1	.	.	.	.	.	-1.3
COc1cccc(C2=NOC(C(=O)Nc3cc(C)nn3-c3ccccc3)C2)c1OC (stereo not drawn)	75	53	90	57	32*	0.099
O=C(CSc1nnc(SCc2ccc(Cl)cc2)s1)N/N=C/c1c[nH]c2ccccc12	.	14	.	5.2*	.	.
COc1cccc(-n2nnnc2S(C)(=O)=O)c1	45	1.3*	47*	12	1.1*	0.88
COc1ccc(CCn2c(-c3ccco3)nc3nc4ccccc4nc32)cc1	96	70	95	70	58	-0.78
CCC(=O)N1CCN(c2ccc(NC(=O)c3cc4ccccc4o3)cc2Cl)CC1	2.9*	3.1*	42*	2.5*	10*	.
CS(=O)(=O)c1ccc2nc(NC(=O)c3cccs3)sc2c1	75	74	97	84	25*	-0.31
Cc1cccc2sc(NNC(=O)c3ccc(S(=O)(=O)N4CCc5ccccc5C4)cc3)nc12	.	5	.	3.7*	.	.
CC(=O)NC1C(Oc2ccccc2C)OC2COC(c3ccco3)OC2C1O (stereo not drawn)	.	90	.	90	.	.
Cc1cc(N2CCC(C)CC2)nc(NCc2ccccc2)n1	.	4	.	2.8*	.	.
CC(C)(C)c1ccc(S(=O)(=O)NCCOCC(F)(F)C(F)F)cc1	107	92	94	94	96	-3.8*
CC(=O)c1c(C)oc2c1C(=O)c1ccccc1C2=O	.	1.9*	.	2.6*	.	.
Cc1ccc(OCc2nnc(SCC(=O)Nc3cccc4ccccc34)n2-c2ccccc2)cc1	79	45	4.2*	54	18*	-3.7
O=C(Nc1ccc(OCC(F)(F)C(F)F)c(C(F)(F)F)c1)c1ccccc1O	.	5	.	5.2*	.	-0.014
O=C(O)CCCNC(=O)c1ccccn1	.	88	.	87	.	.
CC1=C(C(=O)Nc2ccccc2F)C(c2ccsc2)C2=C(CC(c3ccccc3)CC2=O)N1 (stereo not drawn)	.	75	.	82	.	-6.5*
CC(=O)OCC(=O)NCC(=O)c1c[nH]c2ccccc12	.	98	.	92	.	0.34
Cn1c(=O)c2c(nc(CN3CCN(c4ccccc4)CC3)n2Cc2ccccc2F)n(C)c1=O	91	.	93	.	83	.
O=C(c1ccccc1)c1ccc(CN2C(=O)c3ccccc3C2=O)o1	101	106	107	105	98	-2.7
Cn1ncc2c1ncn1nc(CCc3ccccc3)nc21	94	81	104	75	101	0.066
N#Cc1c(NC(=O)CSc2nnc(-c3ccccc3)o2)sc2c1CCCC2	.	108	.	106	.	0.25
COc1ccc(C2=Nn3c(nnc3-c3ccccn3)SC2)cc1OC	106	86	81	91	73	-2.1
